Bioassay records from PubChem.
PP5 inh: blocks human protein phosphatase 5 activity; P53041; purified PP5c, OMFP substrate fluorescence; inhibition, % at 6.7 µM; hit rate 0.18% among 320,000; AID 1987;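 active means inhibition above the campaign's mean inhibition across all tested compounds plus 3 SD, cut at about 9.5% in these data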;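 further: 0% = DMSO only and 100% = 100 µM cantharidin control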
PP1 inh: blocks human PP1-alpha phosphatase, a PP5 counter-screen; purified PP1alpha, OMFP fluorescence; inhibition, % at 6.7 µM; hit rate 0.9% among 320,000; P62136;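 active means inhibition above the mean inhibition of all tested compounds plus 3 SD, computed separately for each screening campaign, cut at about 15% in these data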
TDP2 absorb: TDP2 (human) inhibition, absorbance primary screen. hit rate 0.34% among 370,000. AID 720702. recombinant TDP2, T5PNP hydrolysis, p-nitrophenol absorbance 415 nm. O95551. inhibition, % at 12.8 µM;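 active means inhibition above the mean of all tested compounds plus 3 SD, set per campaign, cut at about 25% in these data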;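 further: 0% = DMSO with enzyme and 100% = buffer with substrate but no TDP2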
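Read-out basis: percent inhibition. System: recombinant human TDP2. Buffer or medium: Mg2+-containing Tris-HCl buffer, pH 7.5. Repeats: single replicate. Timing: reaction 2 h, 37 °C. Benchmarks: high control without enzyme, low control DMSO plus TDP2. Probe or stimulus: 5 mM T5PNP. Doses: 12.8 µM only. Measured by: epi absorbance of p-nitrophenol freed from T5PNP by hydrolysis.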
Apaf-1 inh: human Apaf-1 inhibition; O14727; reconstituted apoptosome caspase-3 activity, DEVD-Rh110 fluorescence; inhibition, % at 20 µM; hit rate 0.71% among 330,000; AID 489030; active means inhibition of at least 40% at 20 µM;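 further: plate controls were DMSO wells for no effect and DEVD-CHO caspase inhibitor wells for full effect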
Target sequence (O14727 whole entry, looked up): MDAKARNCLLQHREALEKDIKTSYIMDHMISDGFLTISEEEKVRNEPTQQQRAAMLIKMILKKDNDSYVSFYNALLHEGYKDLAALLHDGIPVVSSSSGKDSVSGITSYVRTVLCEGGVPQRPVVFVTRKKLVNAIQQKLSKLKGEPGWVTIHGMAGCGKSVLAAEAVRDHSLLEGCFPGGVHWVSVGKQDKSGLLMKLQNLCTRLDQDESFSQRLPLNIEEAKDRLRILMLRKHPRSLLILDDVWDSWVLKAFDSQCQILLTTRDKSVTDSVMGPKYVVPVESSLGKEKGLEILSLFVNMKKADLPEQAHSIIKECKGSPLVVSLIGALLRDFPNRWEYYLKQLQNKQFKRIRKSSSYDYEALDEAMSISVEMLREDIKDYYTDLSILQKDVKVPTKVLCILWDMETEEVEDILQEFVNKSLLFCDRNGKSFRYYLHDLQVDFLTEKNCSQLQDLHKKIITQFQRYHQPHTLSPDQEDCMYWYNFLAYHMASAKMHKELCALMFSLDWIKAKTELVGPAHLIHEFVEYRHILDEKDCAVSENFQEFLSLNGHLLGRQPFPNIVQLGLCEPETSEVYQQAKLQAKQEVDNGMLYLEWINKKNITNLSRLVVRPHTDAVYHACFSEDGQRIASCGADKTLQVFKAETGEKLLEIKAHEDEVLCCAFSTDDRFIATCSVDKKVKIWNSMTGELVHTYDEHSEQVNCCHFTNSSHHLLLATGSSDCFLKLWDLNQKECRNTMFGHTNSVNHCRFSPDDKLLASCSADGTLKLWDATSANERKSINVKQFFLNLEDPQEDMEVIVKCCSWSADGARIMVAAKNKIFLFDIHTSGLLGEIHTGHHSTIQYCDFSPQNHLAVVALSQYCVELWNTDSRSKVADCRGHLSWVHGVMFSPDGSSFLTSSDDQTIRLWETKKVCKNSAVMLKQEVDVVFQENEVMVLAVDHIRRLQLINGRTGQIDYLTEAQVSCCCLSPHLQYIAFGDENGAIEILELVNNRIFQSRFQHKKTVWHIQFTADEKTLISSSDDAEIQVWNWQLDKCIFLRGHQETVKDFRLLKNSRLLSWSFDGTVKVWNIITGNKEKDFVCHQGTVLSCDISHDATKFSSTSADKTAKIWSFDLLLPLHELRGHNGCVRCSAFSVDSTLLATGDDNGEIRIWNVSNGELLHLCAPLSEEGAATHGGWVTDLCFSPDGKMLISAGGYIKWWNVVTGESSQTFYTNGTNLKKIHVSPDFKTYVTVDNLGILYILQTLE
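Material: reconstituted apoptosome with Apaf-1, cytochrome c, caspase-9, procaspase-3, dATP; medium: pH 7.5 Hepes buffer with CHAPS, BSA, DTT; also added: cytochrome c and DEVD-Rh110 substrate; timing: 30 min plus 50 min, RT; signal: Rh110 fluorescence intensity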
GSTO1 inh: counter-screen for RBBP9 inhibitors: inhibitors of human GSTO1. P78417. recombinant GSTO1, activity-based probe fluorescence polarization. inhibition, % at 5.96 µM. hit rate 1.1% among 300,000;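 active means inhibition above the campaign mean inhibition plus 3 SD, cut at about 35% in these data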;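 further: 0% = GSTO1-1 with DMSO and 100% = wells lacking GSTO1-1 enzyme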
Apaf-1 inh conf2: confirmation of Apaf-1 inhibitors; hit rate 25% among 1,800; inhibition, % at 20 µM; AID 504614; reconstituted apoptosome, caspase-3 DEVD-Rh110 fluorescence; shares compounds with Apaf-1 inh;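 active means mean inhibition of at least 40% at 20 µM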;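 further: plate controls were DMSO wells for no effect and DEVD-CHO caspase inhibitor control wells for full effect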
Rh110 interf inh: Rh110 signal interference in Apaf-1 inhibitor counter-screen. shares compounds with Apaf-1 inh. Rh110 fluorescence interference, quenched caspase reaction. activation (fluorescence interference), % at 20 µM. 1,800 tested, under 10 active;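 active means signal rise of 40% or more at 20 µM, treated as a fluorescence artifact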
Apaf1 inh interf: counter-screen for Apaf-1 inhibitors: fluorescence interference, dose response; 460 tested, under 10 active; fluorescence interference counterscreen, Apaf-1 assay format; IC50, µM; shares compounds with Apaf-1 inh; AID 588538; call rule not given here
An asterisk follows results filed as active; nt = not tested or not shown; ! = not confirmed by another sample. Only some compounds are listed: those with a hit (about 2.1% of all), similar ones and a draw of the others.

SMILES | PP5 inh | PP1 inh | TDP2 absorb | Apaf-1 inh | GSTO1 inh | Apaf-1 inh conf2 | Rh110 interf inh | others
CCC1(c2ccccc2)CN(C)C1=O (centres undefined) | nt | nt | -8 | nt | nt | nt | nt
C/C(=C\C(=S)Nc1ccccc1)Nc1ccc2ccccc2c1 | 1 | 3 | 1 | 41* | 4 | 15 | 4
Fc1cccc(CCN2CCNC[C@H]2Cc2cccc3ccccc23)c1 | 2 | 2 | -29 | 43* | -2 | 8 | 2
COc1ccc(C(CNC(=O)c2cccc(S(=O)(=O)N(C)c3ccccc3)c2)N2CCCC2)cc1 (centres undefined) | 1 | 2 | 7 | 43* | nt | 19 | 7
CN(CCO)c1nc(N)c2c(N)nc3c(c2c1C#N)CC(=O)N3C1CCCC1 | 6 | -1 | nt | 98* | 14 | 21 | -1
CN1CCCN(C(=O)C2CCN(c3ncnc4c3sc3cccc(F)c34)CC2)CC1 | nt | nt | 1 | nt | nt | nt | nt
O=C(CCc1c[nH]c2ccccc12)Nc1ccc(Nc2ccccc2)cc1 | nt | nt | 0 | nt | nt | nt | nt
Cc1c(CCC(C)C)c(=O)n2c([nH]c3ccccc32)c1C#N | 2 | -6 | nt | 60* | -13 | 65* | -2 | Apaf1 inh interf=>100
CCc1cc2c(SCC(=O)N3CC(=O)Nc4ccccc43)ncnc2s1 | 0 | 4 | 9 | 55* | 4 | 20 | 7
Cc1cc(C)nc(N/N=C/c2ccccc2Cl)n1 | 0 | -1 | -10 | -28 | 0 | nt | nt
COc1ccc(CCN(C)C(=O)C2CC(=O)N(Cc3ccc(C)cc3)C2)cc1OC (centres undefined) | 2 | 1 | -7 | 56* | nt | 33 | 5
CN(C)CCCNC(=O)C[C@H]1C[C@H](C(=O)N2CCCCC2)[C@@]2(CCc3ccccc3)c3[nH]c4ccc(Cl)cc4c3CCN2C1=O | nt | nt | 7 | 74* | nt | 29 | 21
O=C(c1ccc([N+](=O)[O-])o1)N(Cc1nnc(-c2ccccc2Cl)o1)C1CC1 | 0 | 0 | 10 | 51* | nt | 41* | 5 | Apaf1 inh interf=>100
Cc1ccc2c(c1)C1CS(=O)(=O)N(CC(C)C)CN1C2 (centres undefined) | nt | nt | -5 | nt | nt | nt | nt
FC(F)(F)c1ccc(CN2C[C@@H]3C(c4ccc(Cl)nc4)C4(c5cccnc5)CC3(C4)[C@H]2c2ccccc2)cc1 (some centres undefined) | 6 | 10 | -3 | 42* | -3 | 20 | 17
O=C(NCc1ccccc1)[C@H]1CCCN1C(=O)[C@H]1CCCN1C(=O)c1cccc(F)c1 | nt | nt | 6 | nt | nt | nt | nt
Cc1c(CCOC(=O)CC23CC4CC(CC(C4)C2)C3)sc[n+]1CC(=O)c1ccc(Br)cc1 | 4 | 15 | 0 | 49* | -9 | 32 | 16
CN(Cc1ccc(F)cc1)C(=O)CNC(=O)c1cccs1 | 1 | -4 | -4 | 56* | nt | 41* | 4 | Apaf1 inh interf=>100
Cc1ccc(CN2CCCCC(NC(=O)c3cccc(C(F)(F)F)c3)C2=O)cc1 (centres undefined) | nt | nt | 8 | nt | nt | nt | nt
O=C(CC1CCCC1)N1CC[C@H]2[C@H](CCCN2Cc2cc(F)cc(F)c2)C1 | nt | nt | 1 | nt | nt | nt | nt
COc1ccc(C(=O)OCCCN(C)C2CN(Cc3cn(Cc4cccc(F)c4)nn3)S(=O)(=O)C2)cc1OC (centres undefined) | nt | nt | 3 | nt | nt | nt | nt
CN(C)C(=O)C[C@H]1CC[C@H]2[C@H](COc3ccc(NC(=O)C4CC4)cc3C(=O)N2C)O1 | nt | nt | 4 | nt | nt | nt | nt
CC(=O)OCCCN1CCC2(CCC(c3ccccc3)CC2)C1=O (centres undefined) | nt | nt | 0 | nt | nt | nt | nt
COC(=O)[C@]12C[C@H](CC(=O)NCc3ccc(OC)c(OC)c3)C(=O)N(CCC3=CCCCC3)C1=C[C@H](COCc1ccccc1)O[C@@H]2C | nt | nt | -3 | nt | nt | nt | nt
COc1ccc(C2(c3ccc(OC)cc3)NC(=O)N(CC(=O)Nc3ccc(N4CCOCC4)cc3)C2=O)cc1 | 3 | 0 | 9 | 41* | 4 | 28 | 2
SMILES | PP5 inh | PP1 inh | TDP2 absorb | Apaf-1 inh | GSTO1 inh | Apaf-1 inh conf2 | Rh110 interf inh | others
CC1=C(C(=O)N(C(C)C)C(C)C)CC(CC(=O)NCC2CCCCC2)C(=O)N1Cc1ccc(C(C)(C)C)cc1 (centres undefined) | nt | nt | -8 | nt | nt | nt | nt
CCCN1CCCCC(NC(=O)c2ccc3ccccc3c2)C1=O (centres undefined) | nt | nt | -2 | nt | nt | nt | nt
COc1cc2nc(N3CCNCC3)nc(N)c2cc1OC | 1 | 2 | 11 | 61* | 4 | 66* | 4 | Apaf1 inh interf=>100
CCN1CCN(Cc2ccc(NC(=O)c3ccc(C)c(NC(=O)c4cc(-c5ccc(Br)cc5)n[nH]4)c3)cc2C(F)(F)F)CC1 | 2 | 7 | -11 | 45* | -8 | 22 | -2
O=C(NCCC(=O)N1CCN(c2cccc(Cl)c2)CC1)c1ccc(Br)cc1 | 3 | 1 | -3 | 44* | nt | 36 | 13
NC(=O)c1oc2ccccc2c1NC(=O)c1ccc(F)cc1 | 2 | -1 | -3 | 6 | -5 | nt | nt
C#CCOCCOCCOCCNc1nc(N2CCN(C(=O)CCCCCCCCCCNC(=O)Cn3cc(CCCCCN)nn3)CC2)nc(N2CCN(C(=O)CCCCCCCCCCNC(=O)[C@@H]([C@H](C)O)n3cc(C)nn3)CC2)n1 | -1 | 9 | nt | 49* | -4 | 40* | 18 | Apaf1 inh interf=>100
CCOCCCn1c(SCC(=O)Nc2cc(C(C)(C)C)nn2-c2ccccc2)nc2ccccc2c1=O | 3 | -2 | 4 | 40* | 6 | 23 | 8
C[C@@H]1CN([C@H](C)CO)C(=O)Cc2cc(NS(=O)(=O)c3ccc(F)cc3)ccc2O[C@H]1CN(C)Cc1ccc(C(=O)O)cc1 | nt | nt | -3 | 9 | nt | nt | nt
COc1cc(NC(C)CCCN)c2ncccc2c1Oc1ccccc1 (centres undefined) | 3 | 7 | 22 | 70* | 32 | 32 | 2
CN(C(=O)c1ccc(NC(=O)Cc2cccc(NC(=O)C3CCN(C(=O)CCc4ccccc4)CC3)c2)cc1)C1CC1 | nt | nt | -2 | nt | nt | nt | nt
Cc1ccc(S(=O)(=O)N2c3ccccc3C[C@H]2CCC(=O)c2ccccc2)cc1 | nt | nt | 0 | nt | nt | nt | nt
CC(=O)N(C1=C(O)c2ccccc2C(=O)C1=O)C1CCCCC1 | -1 | -2 | 1 | 6 | 0 | nt | nt
C=CCC12C[C@@]3(O[C@H](c4ccc(C(F)(F)F)cc4)N=C3C[C@H](c3ccc(OC)cc3)[C@H]1C)N(Cc1ccc3c(c1)OCO3)C2=O | nt | nt | 0 | nt | nt | nt | nt
CCOc1ccc(NC(=O)NNC(=O)c2cc3ccccc3cc2O)cc1 | -2 | 10 | -18 | 2 | -3 | nt | nt
CCCNC(=O)C[C@H]1CC[C@H]2[C@@H](COc3ccc(NC(=O)Nc4ccc(C#N)cc4)cc3C(=O)N2C)O1 | nt | nt | -7 | nt | nt | nt | nt
CN(C)C(=O)c1ccc(NC(=O)c2sccc2-c2ccccc2)cc1 | -1 | -3 | -11 | 45* | 2 | 31 | 1
CCC(CN(C)C)Oc1cc(NCc2ccccc2)c2ncn(C(C)C)c2c1 (centres undefined) | nt | nt | nt | 98* | nt | 80* | 5 | Apaf1 inh interf=>100
